From ChEMBL document CHEMBL4513216, “Probing the Open Global Health Chemical Diversity Library for Multistage-Active Starting Points for Next-Generation Antimalarials” (ACS Infect Dis, 2020)

Assay: Toxicity liver stage against HepG2, at 10uM
Assay type: cell-based
Design: test concentration 10 uM, cell line HepG2-A16-CD81EGFP
Conditions: human, HepG2-A16-CD81EGFP cells; read-out: INHIBITION
In short: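 Uninfected HepG2-A16-CD81EGFP cells, 3 × 10^3 per well, 1536-well, plated on prespotted compound at 10 μM final, parasite-free screening media added to match infected plates; puromycin 10 μM positive, DMSO 0.5% negative; run in parallel with 48 h PbLuc assay at 37 °C, 5% CO2; viability by CellTiter-Glo luminescence, normalized to controls.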

SMILES | cytotoxicity at 10 µM [%]
Cc1nc(CNCc2cccnc2Oc2ccc(C)c(F)c2F)c[nH]1 | 6.87
CC1CCN(CCCNC(=O)Nc2cc3c(cc2Br)OCCO3)CC1 | -3.11
O=S(=O)(Cc1ccccc1F)NCCCN1CCCCC1 | 17.3
O=C(CN1CCc2cncnc2C1)NC(c1ccccc1)C1CC1 (configuration not stated) | -9.1
CCc1noc(CN(Cc2cccs2)C2CC2)n1 | 1.44
Cc1cnc(C(=O)N2CCC(C(=O)c3cc(F)ccc3F)CC2)cn1 | -5.88
Cc1sc(-c2ccco2)nc1C(=O)NCC1CCOC1 (configuration not stated) | -6.71
CCc1nccn1C1CCCN(C(=O)c2csc(COC)n2)C1 (configuration not stated) | -8.11
Cc1cccc(-c2ccc(C(=O)N3CCSCC3)c(=O)[nH]2)c1 | 6.99
Cc1ccccc1CS(=O)(=O)CC(=O)NCc1ccccc1F | -6
Cc1ccc(F)c(S(=O)(=O)N2CCCC2c2ccncc2)c1 (configuration not stated) | 10.6
COc1ccccc1C(=O)N(Cc1nc(C)cs1)CC1CCCO1 (configuration not stated) | 0.136
CCCNc1ccc(C(=O)NCCc2cccc(Cl)c2)cn1 | 1.17
O=C(c1cccnc1N1CCN(Cc2ccoc2)CC1)N1CCCCC1 | -3.68
CCn1ccnc1CN1CCCN(C(=O)c2cnn(C)c2)CC1 | -7.25
COc1ccc(CCC(=O)N(C)CCN2CCOCC2)cc1OC | 7.83
Cc1cccc(CN2CC3(CCN(C(=O)N(C)C)CC3)OCC2=O)n1 | -3.88
O=C1CCc2cc(C(=O)NCc3ccc(-n4cncn4)nc3)ccc2N1 | -11.5
COc1ccc(CN2CC[C@H](c3nnc(-c4ccco4)o3)C2)cc1 | 0.0623
CNCc1cn(C2CCN(C(=O)NCc3ccco3)CC2)nn1 | 1.11
CCn1cc(CN(C)Cc2cnn(-c3ccc(F)cc3)c2)cn1 | -5.44
CO[C@@H]1CO[C@@]2(CCCN(C(=O)N3CCCC3)C2)C1 | -98.6
Cc1nn(C)c(C)c1C1COCCN1C(=O)Cc1cccc(F)c1 (configuration not stated) | -11

SMILES | cytotoxicity at 10 µM [%]
O=C(NCCN1CCOCC1)c1cc(COc2ccccc2F)[nH]n1 | 13.1
Cn1cc(CN2CCc3onc(C(=O)N4CCCC4)c3C2)cn1 | -12.2
CCC(C)NC(=O)c1coc(COc2cccc(F)c2)n1 (configuration not stated) | -146
O=C(c1cnccn1)N1CCCC(Cn2cc(C3CCCC3)nn2)C1 (configuration not stated) | -4.86
Cn1cnc(S(=O)(=O)N2CCO[C@H]3[C@@H](OCC4CC4)CC[C@@H]32)c1 | 7.74
Cc1ccnn1CC(=O)N1CCN(C2CCc3ccccc3C2)CC1 (configuration not stated) | -131
CC(NC(=O)Cc1ccccc1F)C(=O)N1CCS(=O)(=O)CC1 (configuration not stated) | 8.68
CC(c1ccc(F)c(F)c1)N(C)CCS(=O)(=O)CCC(N)=O (configuration not stated) | -52.2
CN(C)S(=O)(=O)N1CCC(c2ccncn2)CC1 | -20.5
Cn1cc(C(=O)N2CCC(c3nccn3Cc3ccncc3)CC2)cn1 | -0.658
CN(C)Cc1nc(C(=O)N2CCCC(COc3ccc(F)cc3)C2)cs1 (configuration not stated) | -6.09
Fc1cccc(C(NCc2ncc[nH]2)c2ccccn2)c1 (configuration not stated) | 3.95
Clc1cc(CN2CCCN3CCCC3C2)c2ncccc2c1 (configuration not stated) | 19.5
CCN(Cc1ccncc1)C(=O)c1cc(C)c(C)c(S(N)(=O)=O)c1 | -2.33
CCN1C(=O)CC(c2cnn(C)c2)C12CCN(C(=O)C1CC=CC1)CC2 (configuration not stated) | 5.13
CN(C)C[C@H]1O[C@H](Cc2cc(-c3ccccn3)on2)CC[C@@H]1O | -3.15
O=C(Nc1ccc(=O)n(Cc2ccccc2Cl)c1)C1CC1 | -6.57
Cc1nc([C@@H]2C[C@H]3CN(Cc4scnc4C)C[C@H]3O2)no1 | -127
CC(NC(=O)NCCCN1CCCCCC1)c1nncn1C (configuration not stated) | -7.1
COCCN(CCOC)Cc1nc2c(cnn2C)c(=O)[nH]1 | -9.73
COc1cccc(OCC2CCCN(C(=O)CCn3ccnc3)C2)c1 (configuration not stated) | -19.8
Cn1cc(C2CCCN2C(=O)c2ccc(NC3CC3)nc2)cn1 (configuration not stated) | -14.4
Cc1ccc(CN(CCCn2ccnc2)Cc2[nH]cnc2C)s1 | -22.8

SMILES | cytotoxicity at 10 µM [%]
COCCN1CCO[C@@H]2CN(C(=O)NCc3ccccc3)CC[C@@H]2C1 | 3.23
CCS(=O)(=O)NCCNCc1cc(F)ccc1Br | 1.58
CC(C)CN1CC[C@@H]2[C@@H]1CCN2C(=O)N(C)C | -0.88
CC(C)C(=O)N1CCN(C(=O)c2cc(C(C)C)on2)[C@H]2CS(=O)(=O)C[C@H]21 | -19
Cc1ccc(CNC(=O)NC(C)CN2CCOCC2)s1 (configuration not stated) | -14.1
Cc1ccc(NC2CCN(C(=O)c3cc[nH]n3)CC2)nn1 | -15.2
CCn1cnnc1CNC(=O)N1CCN(c2cccc(OC)c2)CC1 | -8.62
COc1ccc(Cl)cc1CC(=O)N1CCN(CCO)CC1 | -9.51
CN(Cc1cn2c(n1)CN(Cc1nccs1)CC2)Cc1ccco1 | -77.2
Cc1ccn(-c2ccc(N3CCN(Cc4ccccn4)CC3)nn2)n1 | 5.6
CN1C(=O)CCCC12CCCN(Cc1cccs1)C2 (configuration not stated) | -0.302
COc1cccc(C(=O)N2CCc3ncnc(C)c3CC2)c1 | -12.6
CN(Cc1cnn(C)c1)C(=O)c1ccc(=O)n(C)n1 | -7.87
Fc1cnc(N2CCCn3cnc(COc4cccnc4)c3C2)nc1 | 1.42
CC(=O)N1CCC(c2cncc(N3CCC(O)C3)n2)CC1 (configuration not stated) | 5.57
Cc1nnc2n1CCN(c1nn3cc(C(C)(C)C)nc3s1)C2 | -0.903
CCN(CC)CC[C@H]1CN(C(=O)c2ccc(F)cc2)CC[C@H]1CC(=O)O | 3.1
COCC(=O)NC(C)Cc1cccc(Cl)c1 (configuration not stated) | -8.72
CC(C)c1cnc(CN2CCCC(c3ccn[nH]3)C2)o1 (configuration not stated) | -4.01
O=C(CN1CC(n2cccn2)C1)NCCCc1ccccc1 | -9.51
Cc1cc(S(=O)(=O)N2CC[C@@H](O)C2)c(Cl)cc1F | -8.59
CCC[C@H]1CN(C2CCOCC2)C[C@@H]1NC(=O)CCc1cnccn1 | 3.12
C[C@@H]1CN(CCCOc2ccc(F)cc2)CC[C@@]1(O)C1CCOCC1 | -8.01

SMILES | cytotoxicity at 10 µM [%]
CCCc1nc(C)c(C(=O)NCCNc2ncccn2)s1 | -7.22
Cc1c(CNCCCOc2cccnc2)c2ccccc2n1CC(N)=O | -145
CNC(=O)c1cccc(C2CNCCN2C(C)=O)c1 (configuration not stated) | 0.384
O=C(NCCCO)Nc1cccc(C[S+]([O-])Cc2ccccc2)c1 (configuration not stated) | -1.06
CC(C)c1nnc(CN2CC(n3cccn3)Cc3ccccc32)o1 (configuration not stated) | -146
COc1ccccc1N1CCN(CC(=O)NC(C)c2ccco2)CC1 (configuration not stated) | -2.58
Cc1cc(C2CCN(S(=O)(=O)N(C)C)CC2)ccn1 | -13
Cc1cc(CN2C[C@H](N3CCOCC3)[C@@H]3OCCC[C@@H]32)oc1C | -139
Cn1ccnc1CN1CCC(F)(F)C2(CCN(c3cnccn3)C2)C1 (configuration not stated) | 16.4
O=c1c2sccc2ncn1Cc1cc(C2CC2)[nH]n1 | 0.463
Cc1cnc(CN2CCN(C(C)c3nc(C)no3)CC2)cn1 (configuration not stated) | 1.81
CC(C)NC(=O)c1nc(Cn2c(C(F)F)nc3ccccc32)no1 | 9.34
Cc1c(C(=O)N2CC(O)C2)nnn1-c1cccc2cnccc12 | 3.04
CCCN1CCN(C(=O)c2ccc3nc(C)oc3c2)[C@H]2CS(=O)(=O)C[C@H]21 | -23.2
CNc1nc(CS(=O)(=O)c2ccccc2)cs1 | 13
c1cncc(-c2ccc3c(c2)CCC32CCNCC2)c1 | -10.3
CCN(Cc1cccc(Cl)c1)Cn1nc(C)c2c(C)onc2c1=O | -13
CN(C)CC1CN(Cc2ccc(F)cc2)Cc2nccn2C1 (configuration not stated) | -71.1
CN1CCC(c2cc(CCO)ncn2)C1 (configuration not stated) | 4.87
COc1ccc(C(O)CNc2c(C#N)c(=O)n(C)c(=O)n2C)cc1 (configuration not stated) | -7.34
CN(C)CCOCC1CN(C(=O)c2ccnnc2)Cc2ccnn2C1 (configuration not stated) | 7.89
Cc1nc(C2CCCC2)sc1C(N)=O | -5.03
Cc1nc(Nc2ncc(C)s2)cc(C2CCCN2S(C)(=O)=O)n1 (configuration not stated) | -37.6

SMILES | cytotoxicity at 10 µM [%]
CCc1sc(C(=O)NC2CC2)cc1C | 14.5
COCCNC(=O)Cn1cc(NC(=O)c2cc(Cl)c(Cl)n2C)cn1 | -4.01
CCCNCc1ncc(C)c(OC)c1C | 0.105
Cc1ccc(NCCCc2c(C)noc2C)nn1 | 8.12
Cn1nc(C(=O)N2CCCCCC2)cc1NC(=O)c1ccccc1 | -0.942
O=C(CC1[C@H]2CN(c3ncccn3)C[C@@H]12)Nc1cccnc1 (some centres not stated) | -1.55
N#Cc1ccnc(N2CCN(C(=O)c3ccc4c(c3)CCO4)CC2)c1 | -5.75
Cc1nccn1-c1cc(CNC(=O)C2CCC(=O)N2)ccn1 (configuration not stated) | -1.24
Cc1ccc(CNCC2CNc3cc(C)nn3C2)cn1 (configuration not stated) | -7.07
O=C(CCNc1ccccc1)NC1CCN(C(=O)C2CCCCC2)CC1 | 6.72
CCCN(Cc1cccnc1)C(=O)C1CCS(=O)(=O)CC1 | -9.03
O=C(CC1CN(Cc2ccccc2)CCO1)NC1CCCC1 (configuration not stated) | -0.394
Cc1nc2ccccc2nc1CN1CCn2nc(CCC(=O)O)cc2C1 | -3.43
Cc1cc(NC(=O)CN2CCOC(Cn3nc(C)cc3C)C2)n(C)n1 (configuration not stated) | -7.91
Cc1cccc(-c2c[nH]c(C3CCCN3)n2)c1 (configuration not stated) | -11.4
Fc1ccc(-c2nnc(CN3CCn4c(nnc4C4CC4)C3)o2)cc1 | 0.577
c1cc(-c2nc3c(c(NCCc4c[nH]cn4)n2)CCNCC3)ccn1 | -146
CCCC(C)C(=O)N1CCC(n2cccc2C(=O)OC)CC1 (configuration not stated) | -10
CCn1c(=O)n(Cc2nc(C3CC3)no2)c2ccccc21 | -43.2
FC(F)(F)C1CCc2nnc(CNCc3cccs3)n2C1 (configuration not stated) | 2.9
